Rows were chosen to be rich in hits. Some 3.5% of all compounds tested hit in one or more screens of this group.
MrgX1 ag: agonists of human MrgX1 receptor, primary screen, HEK293 cells, Fluo-4 calcium flux | Mas-related G-protein coupled receptor member X1 (Homo sapiens), Q96LB2 | Fluo-4 calcium fluorescence, agonist mode; stronger effect = higher value | B-score at 10 µM | 310,000 tested, 0.44% active | AID 588627, 2011;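 active = calcium response B-score plate-corrected fluorescence ratio at least 3 library SD, with starting fluorescence B-score inside 5 SD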
Target sequence (Q96LB2 whole entry, looked up): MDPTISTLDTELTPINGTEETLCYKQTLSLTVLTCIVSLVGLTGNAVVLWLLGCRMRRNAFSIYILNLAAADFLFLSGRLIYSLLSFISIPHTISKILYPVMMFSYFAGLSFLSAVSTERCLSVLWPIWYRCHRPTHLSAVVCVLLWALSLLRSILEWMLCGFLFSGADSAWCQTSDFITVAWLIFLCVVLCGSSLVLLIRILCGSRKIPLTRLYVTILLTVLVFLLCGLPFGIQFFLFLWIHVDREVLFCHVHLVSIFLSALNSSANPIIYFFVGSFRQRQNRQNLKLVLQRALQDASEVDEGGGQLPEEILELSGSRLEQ
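Material: HEK293 cells stably expressing human MrgX1 receptor | Quantity: 15,000 cells per well | Times: Cells plated overnight, dye loaded 0.5 h 37 °C, 0.5 h room temperature | Measured by: Kinetic Fluo-4 NW fluorescence of intracellular calcium | Control set: Positive and negative controls per plate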
RGS4 act: RGS4 potentiators or activators, primary screen, cell-based, HEK293 M3R inducible RGS4, calcium flux; carbachol calcium flux Fluo4; stronger effect = lower value; B-score at 10 µM; 310,000 tested, 0.92% active; AID 463111, 2010;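 active = B-score of the integrated calcium signal more than 4 SD below the library mean, with starting fluorescence not abnormally high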;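 also: negative B-score means reduced calcium response which marks RGS4 activation or potentiation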
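Material: M3R-expressing HEK293 line, RGS4 induced by doxycycline | Schedule: Overnight RGS4 induction, 30 min dye load 37 °C, 20 min compound RT | Measured by: Fluo4 fluorescence kinetic imaging of calcium | Read-out: Integrated calcium ratio converted to B score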
RGS4 inh: RGS4 inhibitors, primary screen, cell-based, HEK293 M3R inducible RGS4, calcium flux. Regulator of G-protein signaling 4 (Homo sapiens), P49798. B-score at 10 µM. Fluo-4 calcium flux; stronger effect = higher value; triggered by carbachol at its EC20. 310,000 tested, 0.45% active. AID 463165, 2010;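 active = B-score, a plate-corrected calcium signal, over three deviations above library mean, with baseline fluorescence within five deviations of library mean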;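 also: RGS4 expression induced by doxycycline in cells with stable M3 receptor; B-score is computed from the integrated fluorescence ratio over baseline after carbachol; higher B-score means a larger calcium signal and so more RGS4 inhibition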
Target sequence (P49798 whole entry, looked up): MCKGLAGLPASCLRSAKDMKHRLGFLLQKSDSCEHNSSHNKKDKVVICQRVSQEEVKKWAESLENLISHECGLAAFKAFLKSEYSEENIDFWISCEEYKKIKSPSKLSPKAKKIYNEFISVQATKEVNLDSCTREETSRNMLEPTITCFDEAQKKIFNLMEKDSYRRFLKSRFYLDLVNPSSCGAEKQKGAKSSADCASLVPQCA
MrgX1 allo act: positive allosteric modulators of MrgX1, primary screen, HEK293 cells, Fluo-4 calcium flux. 310,000 tested, 0.63% active. Mas-related G-protein coupled receptor member X1 (Homo sapiens), Q96LB2. B-score at 10 µM. FDSS; stronger effect = higher value. AID 588675, 2011;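 active = plate-corrected calcium response at least 3 library SD above typical, normal starting fluorescence, not activating the receptor alone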;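 also: compound read alongside a low EC10 to EC30 dose of BAM8-22 agonist; peak minus trough fluorescence over baseline measured at the second addition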
MrgX1 antag: antagonists of human MrgX1 receptor, primary screen, HEK293 cells, Fluo-4 calcium flux; AID 588676, 2011; B-score at 10 µM; Mas-related G-protein coupled receptor member X1 (Homo sapiens), Q96LB2; BAM8-22 antagonism; stronger effect = lower value; 310,000 tested, 1.3% active;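 active = calcium-response B-score plate-corrected more than 3 library SD below zero, starting fluorescence within 5 deviations, no agonist response on first addition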;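 also: peak minus trough fluorescence over baseline after final BAM8-22 challenge near maximal dose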
MrgX1 allo conf: MrgX1 positive allosteric modulators, duplicate retest, confirmation, HEK293 cells, Fluo-4 calcium flux; shares compounds with MrgX1 allo act; Fluo-4 calcium fluorescence, FDSS; activation (ratio percentage), % at 10 µM; 1,200 tested, 13% active; AID 602413, 2012;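 active = ratio at least 3 SD above the weak peptide control, stable starting fluorescence, no direct agonism earlier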;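 also: compound followed by low BAM8-22 agonist challenge near EC20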
HEK293 Ca flux: nonspecific calcium signal in parental HEK293, confirmation, counter-screen for MrgX1 antagonist project, parental HEK293 cells, Fluo-4 calcium flux; shares compounds with MrgX1 antag; Fluo-4 calcium fluorescence, FDSS; fluorescence ratio F(max-min)/F0 at 10 µM; 4,000 tested, 2% active; AID 624111, 2012;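 active = duplicate-averaged calcium fluorescence ratio at least three times the standard deviation of buffer wells, a nonspecific response in parental cells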
HEK293 Ca counter: calcium response in parental HEK293 cells, primary screen, counter-screen for MrgX1 allosteric activator project, cell-based, Fluo-4 calcium flux, duplicate; shares compounds with MrgX1 antag; 4,000 tested, 0.4% active; fluorescence ratio F(max-min)/F0 at 10 µM; Fluo-4 fluorescence ratio; stronger effect = higher value;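 active = calcium fluorescence ratio, averaged over duplicates, at least 3 SD of the buffer-well ratio, meaning a nonspecific response in receptor-free cells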;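 also: untransfected parental HEK293 lacking MrgX1 used as counterscreen for MrgX1 allosteric activators; fluorescence change taken during the second addition on a kinetic imager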
HEK293 Ca cntr2: calcium response in parental HEK293 cells, primary screen, counter-screen for MrgX1 agonist project, cell-based, Fluo-4 calcium flux, duplicate, agonist mode | Fluo-4 calcium fluorescence (FDSS); stronger effect = higher value | shares compounds with MrgX1 antag | 4,000 tested, 8.7% active | fluorescence ratio F(max-min)/F0 at 10 µM | AID 624115, 2012;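 active = calcium fluorescence ratio at least three times the spread of buffer wells, meaning a non-specific response in parental cells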
Active calls of the source: *; i = inactive; nt = not tested or not shown.

SMILES	MrgX1 ag	RGS4 act	RGS4 inh	MrgX1 allo act	MrgX1 antag	MrgX1 allo conf	HEK293 Ca flux	HEK293 Ca counter	HEK293 Ca cntr2
Cc1ccccc1Nc1nc(N)nc(CN2CCN(Cc3ccc4c(c3)OCO4)CC2)n1	i	i	i	8.04*	i	i	i	i	i
CCN(CC(=O)Nc1cccc(S(=O)(=O)N2CCOCC2)c1)Cc1ccccc1	i	i	i	i	i	nt	nt	nt	nt
COc1ccccc1NC(=S)N(Cc1ccccc1)Cc1ccccn1	i	i	i	6.58*	i	i	i	i	i
S=c1[nH]nc([C@@H]2C[C@H]2c2ccccc2)n1-c1ccccc1Cl	i	i	i	7.69*	i	i	i	i	i
Cc1cccc(-n2nnc3c(=O)n(Cc4ccccn4)cnc32)c1	i	i	i	i	i	nt	nt	nt	nt
Cc1nc2c(ccc3c([N+](=O)[O-])cccc32)c(C)c1C	i	i	i	i	i	nt	nt	nt	nt
NS(=O)(=O)c1ccc(NC(=O)COC(=O)C2CC(=O)N(Cc3ccccc3)C2)cc1 (stereo unspecified)	i	i	i	i	i	nt	nt	nt	nt
COc1cccc(/C=N/NC(=O)CSc2nnc(C)n2-c2ccccc2)c1OC	i	i	i	i	i	nt	nt	nt	nt
O=C(CCl)N(CCc1ccccc1)CCc1ccccc1	i	i	i	7.74*	i	i	i	i	i
C=C(C)Cn1c(-c2ccc(OC)cc2)nc2ccccc21	i	i	i	6.98*	i	i	i	i	i
COC(=O)CNC(=O)CSc1nc2sc(-c3ccccc3)cc2c(=O)n1-c1ccccc1	i	i	i	10.7*	i	i	i	i	i
CN1CCN(C(c2ccccc2)c2ccc(Cl)cc2)CC1 (stereo unspecified)	i	nt	nt	i	i	nt	nt	nt	nt
O=C(/C=C/c1ccc(F)cc1)NCc1ccco1	i	i	i	i	i	nt	nt	nt	nt
CCOC(=O)c1[nH]c2ccc(OC)cc2c1NC(=O)CN1CCc2ccccc2C1	i	i	i	8.12*	i	i	i	i	i
O=C(Nc1cccc(-c2nc3ccccc3s2)c1)c1cc(=O)c2ccccc2o1	i	i	i	i	i	nt	nt	nt	nt
O=S(=O)(Nc1nc2ccccc2s1)c1ccc(Br)s1	i	i	i	7.19*	i	i	i	i	i
CCOc1ccccc1NC(=O)CSc1ccc(-c2ccco2)nn1	i	i	i	i	i	nt	nt	nt	nt
O=C(Nc1ccc(Br)cc1)c1ccccc1Br	i	i	i	16.3*	i	i	i	i	i
O=C(c1c[nH]c(C(=O)C(Cl)(Cl)Cl)c1)c1ccc(F)cc1Cl	i	i	i	i	i	nt	nt	nt	nt
COc1ccc(-c2csc3ncnc(N4CCN(CCO)CC4)c23)cc1	i	i	i	i	i	nt	nt	nt	nt
COc1ccc(CNC(=O)CSc2nnc(NC(=O)c3ccccc3F)s2)cc1	i	i	i	i	i	nt	nt	nt	nt
CC1=CC2=NC(=O)/C(=C/c3cccn3Cc3ccccc3)C(=N)N2O1	i	i	i	i	i	nt	nt	nt	nt
NC(=O)CC(NC(=O)Cc1ccc(Cl)cc1)c1ccc(NC2CCCCCC2)c([N+](=O)[O-])c1 (stereo unspecified)	i	i	i	i	i	nt	nt	nt	nt
COc1ccc(-c2nsc3c(SCc4ccccc4)ncnc23)cc1	i	i	i	6.76*	i	i	i	i	i
COc1ccccc1C(=O)NCC(=O)NC(C)c1ccc(-n2ccnc2)cc1 (stereo unspecified)	i	i	i	i	i	nt	nt	nt	nt
SMILES	MrgX1 ag	RGS4 act	RGS4 inh	MrgX1 allo act	MrgX1 antag	MrgX1 allo conf	HEK293 Ca flux	HEK293 Ca counter	HEK293 Ca cntr2
CC(NS(=O)(=O)/C=C/c1ccccc1)C(=O)O (stereo unspecified)	i	i	i	10.4*	i	i	i	i	i
Cc1ccccc1NC(=O)c1sc2nc(N3CCOCC3)c3c(c2c1N)CCCC3	i	i	i	7.2*	i	i	i	i	i
COc1nc(N)c(C#N)c(-c2ccc(N(C)CCC#N)cc2)c1C#N	i	i	i	i	i	nt	nt	nt	nt
CN(C)c1nc(N)nc(N(c2ccccc2)c2ccccc2)n1	i	i	i	7.44*	i	i	i	i	i
CN1C2CCC1/C(=C/c1cccn1C)C(=O)/C2=C\c1cccn1C	i	i	i	i	i	nt	nt	nt	nt
CCOc1ccc(NCc2cccn2-c2nnc(N3CCC(C(=O)NCCCN4CCCCC4C)CC3)s2)cc1 (stereo unspecified)	i	i	i	i	i	nt	nt	nt	nt
CCCCOc1ccc(/C=C2/Sc3ccccc3C2=O)cc1	i	i	i	i	i	nt	nt	nt	nt
COc1ccccc1NC(=S)N(Cc1ccccc1)Cc1cccnc1	i	i	i	i	i	nt	nt	nt	nt
c1ccc2nc(-c3nccs3)ccc2c1	i	i	i	6.5*	i	i	i	i	i
CCOC(=O)C(Cc1ccccc1)C(=O)NCc1cccnc1 (stereo unspecified)	i	i	i	13.5*	i	i	i	i	i
CC1CCCCN1C(=O)c1ccc(CS(=O)(=O)Cc2ccccc2)cc1 (stereo unspecified)	i	i	i	i	i	nt	nt	nt	nt
